Test results published in ChEMBL document CHEMBL3992547, “Antimicrobial activity of rhodanine-3-acetic acid derivatives” (Bioorg Med Chem, 2017).
Converted amounts (≈) assume the structure as drawn. The source made the active and inactive calls. The calls are words filed in the database; no cut-off is given here.

How the values were obtained:
Candida albicans [1] = assay: Antifungal activity against Candida albicans ATCC 44859 after 24 hrs by microdilution broth assay; format: functional; details: ATCC 44859, 24 h
Outline: (§1)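 Broth microdilution per CLSI M27-A3 and M38-A2 in RPMI 1640 with glutamine, buffered to pH 7.0 with MOPS. Compounds are diluted in DMSO. Final inoculum is 5 × 10³ CFU/mL for yeasts and 0.5–5 × 10⁴ CFU/mL for moulds. Plates are incubated in the dark at 35 °C in humid air and read visually and/or at 540 nm after 24 and 48 h. MIC is ≥80% growth reduction (IC₈₀) for yeasts and ≥50% (IC₅₀) for filamentous fungi.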

Candida albicans [2] = assay: Antifungal activity against Candida albicans ATCC 44859 after 48 hrs by microdilution broth assay; format: functional; details: ATCC 44859, 48 h; outline: as §1
Candida tropicalis [3] = assay: Antifungal activity against Candida tropicalis 156 after 24 hrs by microdilution broth assay; format: functional; details: Candida tropicalis, 156, 24 h; outline: as §1
Candida tropicalis [4] = assay: Antifungal activity against Candida tropicalis 156 after 48 hrs by microdilution broth assay; format: functional; details: Candida tropicalis, 156, 48 h; outline: as §1
Nakaseomyces glabratus [5] = assay: Antifungal activity against Candida glabrata 20/I after 24 hrs by microdilution broth assay; format: functional; outline: as §1
Nakaseomyces glabratus [6] = assay: Antifungal activity against Candida glabrata 20/I after 48 hrs by microdilution broth assay; format: functional; outline: as §1
Trichosporon asahii [7] = assay: Antifungal activity against Trichosporon asahii 1188 after 24 hrs by microdilution broth assay; format: functional; details: Trichosporon asahii, 1188, 24 h; outline: as §1
Trichosporon asahii [8] = assay: Antifungal activity against Trichosporon asahii 1188 after 48 hrs by microdilution broth assay; format: functional; details: Trichosporon asahii, 1188, 48 h; outline: as §1
Aspergillus fumigatus [9] = assay: Antifungal activity against Aspergillus fumigatus 231 after 24 hrs by microdilution broth assay; format: functional; details: Aspergillus fumigatus, 231, 24 h; outline: as §1
Aspergillus fumigatus [10] = assay: Antifungal activity against Aspergillus fumigatus 231 after 48 hrs by microdilution broth assay; format: functional; details: Aspergillus fumigatus, 231, 48 h; outline: as §1
[11] = tested on: Trichophyton mentagrophytes; assay: Antifungal activity against Trichophyton mentagrophytes 445 after 72 hrs by microdilution broth assay; format: functional; details: Trichophyton mentagrophytes, 445, 72 h
Outline: (§2)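 Broth microdilution per CLSI M38-A2 in RPMI 1640 with glutamine, buffered to pH 7.0 with MOPS, with DMSO as diluent. Final inoculum is 0.5–5 × 10⁴ CFU/mL. Plates are incubated in the dark at 35 °C in humid air and read visually and/or at 540 nm after 72 and 120 h. MIC is at least 50% growth reduction versus control.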

[12] = tested on: Trichophyton mentagrophytes; assay: Antifungal activity against Trichophyton mentagrophytes 445 after 120 hrs by microdilution broth assay; format: functional; details: Trichophyton mentagrophytes, 445, 120 h; outline: as §2
[13] = tested on: Mycobacterium tuberculosis; assay: Antimycobacterial activity against Mycobacterium tuberculosis H37Rv 331/88 measured after 14 days by micromethod; format: functional; details: H37Rv 331/88, 336 h
[14] = tested on: Mycobacterium tuberculosis; assay: Antimycobacterial activity against Mycobacterium tuberculosis H37Rv 331/88 measured after 21 days by micromethod; format: functional; details: H37Rv 331/88, 504 h
Mycobacterium avium [15] = assay: Antimycobacterial activity against Mycobacterium avium 330/88 measured after 14 days by micromethod; format: functional; details: 330/88, 336 h
Mycobacterium avium [16] = assay: Antimycobacterial activity against Mycobacterium avium 330/88 measured after 21 days by micromethod; format: functional; details: 330/88, 504 h
Mycobacterium kansasii [17] = assay: Antimycobacterial activity against Mycobacterium kansasii isolate 235/80 after 7 days by micromethod; format: functional; details: isolate 235/80, 168 h
Mycobacterium kansasii [18] = assay: Antimycobacterial activity against Mycobacterium kansasii isolate 235/80 after 14 days by micromethod; format: functional; details: isolate 235/80, 336 h
Mycobacterium kansasii [19] = assay: Antimycobacterial activity against Mycobacterium kansasii isolate 235/80 after 21 days by micromethod; format: functional; details: isolate 235/80, 504 h
Mycobacterium kansasii [20] = assay: Antimycobacterial activity against Mycobacterium kansasii isolate 6509/96 after 7 days by micromethod; format: functional; details: isolate 6509/96, 168 h
Mycobacterium kansasii [21] = assay: Antimycobacterial activity against Mycobacterium kansasii isolate 6509/96 after 14 days by micromethod; format: functional; details: isolate 6509/96, 336 h
Mycobacterium kansasii [22] = assay: Antimycobacterial activity against Mycobacterium kansasii isolate 6509/96 after 21 days by micromethod; format: functional; details: isolate 6509/96, 504 h
[23] = Solubility of the compound in Sula's semisynthetic medium up to 1 mM; format: physicochemical
Staphylococcus aureus [24] = assay: Antibacterial activity against Staphylococcus aureus CCM 4516/08 incubated for 24 hrs under dark condition by microdilution broth assay; format: functional; details: CCM 4516/08, 24 h
Outline: (§3)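 Broth microdilution per M07-A07, modified, in Mueller-Hinton broth adjusted to pH 7.4 (±0.2). Inoculum is prepared in sterile water to McFarland 0.5 (1.5 × 10⁸ CFU/mL). Plates are incubated in the dark at 35 °C in humid air. MIC is read after 24 and 48 h as at least 95% growth reduction versus control (IC₉₅).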

Staphylococcus aureus [25] = assay: Antibacterial activity against Staphylococcus aureus CCM 4516/08 incubated for 48 hrs under dark condition by microdilution broth assay; format: functional; details: CCM 4516/08, 48 h; outline: as §3
Staphylococcus aureus [26] = assay: Antibacterial activity against methicillin-resistant Staphylococcus aureus H 5996/08 incubated for 24 hrs under dark condition by microdilution broth assay; format: functional; details: H 5996/08, 24 h
Outline: (§4)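 Microdilution broth method modified per M07-A07, in Mueller-Hinton broth adjusted to pH 7.4 (±0.2). Inoculum made in sterile water to 0.5 McFarland (1.5 × 10⁸ CFU/mL). Plates incubated in the dark at 35 °C in a humid atmosphere, with reads at 24 and 48 h. MIC taken as at least 95% growth reduction (IC₉₅) versus control.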

Staphylococcus aureus [27] = assay: Antibacterial activity against methicillin-resistant Staphylococcus aureus H 5996/08 incubated for 48 hrs under dark condition by microdilution broth assay; format: functional; details: H 5996/08, 48 h; outline: as §4
[28] = tested on: Staphylococcus epidermidis; assay: Antibacterial activity against Staphylococcus epidermidis H 6966/08 incubated for 24 hrs under dark condition by microdilution broth assay; format: functional; details: H 6966/08, 24 h; outline: as §3
[29] = tested on: Staphylococcus epidermidis; assay: Antibacterial activity against Staphylococcus epidermidis H 6966/08 incubated for 48 hrs under dark condition by microdilution broth assay; format: functional; details: H 6966/08, 48 h; outline: as §3
Escherichia coli [30] = assay: Antibacterial activity against Escherichia coli CCM 4517 incubated for 24 hrs under dark condition by microdilution broth assay; format: functional; details: CCM 4517, 24 h; outline: as §3
Escherichia coli [31] = assay: Antibacterial activity against Escherichia coli CCM 4517 incubated for 48 hrs under dark condition by microdilution broth assay; format: functional; details: CCM 4517, 48 h; outline: as §3
Klebsiella pneumoniae [32] = assay: Antibacterial activity against Klebsiella pneumoniae D 11750/08 up to 500 uM incubated for 24 to 48 hrs under dark condition by microdilution broth assay; format: functional; outline: as §3
Klebsiella pneumoniae [33] = assay: Antibacterial activity against ESBL positive Klebsiella pneumoniae J 14368/08 up to 500 uM incubated for 24 to 48 hrs under dark condition by microdilution broth assay; format: functional; outline: as §3
Pseudomonas aeruginosa = assay: Antibacterial activity against Pseudomonas aeruginosa CCM 1961 up to 500 uM incubated for 24 to 48 hrs under dark condition by microdilution broth assay; format: functional; outline: as §3
Pichia kudriavzevii = assay: Antifungal activity against Candida krusei E28 after 24 to 48 hrs hrs by microdilution broth assay; format: functional; outline: as §1
Lichtheimia corymbifera = assay: Antifungal activity against Absidia corymbifera 272 after 24 to 48 hrs hrs by microdilution broth assay; format: functional; outline: as §1
Enterococcus [34] = assay: Antibacterial activity against Enterococcus sp. J 14365/08 incubated for 24 hrs under dark condition by microdilution broth assay; details: J 14365/08, 24 h
Enterococcus [35] = assay: Antibacterial activity against Enterococcus sp. J 14365/08 incubated for 48 hrs under dark condition by microdilution broth assay; details: J 14365/08, 48 h

OC(Cn1cncn1)(Cn1cncn1)c1ccc(F)cc1F [FLUCONAZOLE]
MIC80 (Candida albicans [1]): 0.24 µM (≈ 0.0735 µg/mL) | MIC80 (Candida albicans [2]): 0.24 µM (≈ 0.0735 µg/mL) | MIC80 (Candida tropicalis [3]): > 500 µM | MIC80 (Candida tropicalis [4]): > 500 µM | MIC80 (Nakaseomyces glabratus [5]): 62.5 µM (≈ 19.1 µg/mL) | MIC80 (Nakaseomyces glabratus [6]): 500 µM (≈ 153 µg/mL) | MIC80 (Trichosporon asahii [7]): 250 µM (≈ 76.6 µg/mL) | MIC80 (Trichosporon asahii [8]): 500 µM (≈ 153 µg/mL) | MIC50 (Aspergillus fumigatus [9]): > 500 µM | MIC50 (Aspergillus fumigatus [10]): > 500 µM | MIC50 [11]: 7.81 µM (≈ 2.39 µg/mL) | MIC50 [12]: 125 µM (≈ 38.3 µg/mL)

O=C(CN1C(=O)CSC1=S)Nc1ccc([N+](=O)[O-])cc1
MIC [13]: 500 µM (≈ 156 µg/mL) | MIC [14]: 500 µM (≈ 156 µg/mL) | MIC (Mycobacterium avium [15]): 1000 µM (≈ 311 µg/mL) | MIC (Mycobacterium avium [16]): 1000 µM (≈ 311 µg/mL) | MIC (Mycobacterium kansasii [17]): 500 µM (≈ 156 µg/mL) | MIC (Mycobacterium kansasii [18]): 500 µM (≈ 156 µg/mL) | MIC (Mycobacterium kansasii [19]): 1000 µM (≈ 311 µg/mL) | MIC (Mycobacterium kansasii [20]): 500 µM (≈ 156 µg/mL) | MIC (Mycobacterium kansasii [21]): 500 µM (≈ 156 µg/mL) | MIC (Mycobacterium kansasii [22]): 1000 µM (≈ 311 µg/mL) | solubility [23]: Soluble | MIC95 (Staphylococcus aureus [24]): 500 µM (≈ 156 µg/mL) | MIC95 (Staphylococcus aureus [25]): 500 µM (≈ 156 µg/mL) | MIC95 (Staphylococcus aureus [26]): 500 µM (≈ 156 µg/mL) | MIC95 (Staphylococcus aureus [27]): 500 µM (≈ 156 µg/mL) | MIC95 [28]: 250 µM (≈ 77.8 µg/mL) | MIC95 [29]: 250 µM (≈ 77.8 µg/mL) | MIC95 (Escherichia coli [30]): > 500 µM | MIC95 (Escherichia coli [31]): > 500 µM | Activity (Klebsiella pneumoniae [32]): inactive | Activity (Klebsiella pneumoniae [33]): inactive | Activity (Pseudomonas aeruginosa): inactive | Activity (Pichia kudriavzevii): inactive | Activity (Lichtheimia corymbifera): inactive | MIC95 (Enterococcus [34]): 250 µM (≈ 77.8 µg/mL) | MIC95 (Enterococcus [35]): 250 µM (≈ 77.8 µg/mL)

O=C(CN1C(=O)CSC1=S)Oc1ccccc1
MIC [13]: 1000 µM (≈ 267 µg/mL) | MIC [14]: 1000 µM (≈ 267 µg/mL) | MIC (Mycobacterium avium [15]): 1000 µM (≈ 267 µg/mL) | MIC (Mycobacterium avium [16]): 1000 µM (≈ 267 µg/mL) | MIC (Mycobacterium kansasii [17]): 500 µM (≈ 134 µg/mL) | MIC (Mycobacterium kansasii [18]): 1000 µM (≈ 267 µg/mL) | MIC (Mycobacterium kansasii [19]): 1000 µM (≈ 267 µg/mL) | MIC (Mycobacterium kansasii [20]): 500 µM (≈ 134 µg/mL) | MIC (Mycobacterium kansasii [21]): 1000 µM (≈ 267 µg/mL) | MIC (Mycobacterium kansasii [22]): 1000 µM (≈ 267 µg/mL) | solubility [23]: Soluble | MIC95 (Staphylococcus aureus [24]): > 125 µM | MIC95 (Staphylococcus aureus [25]): > 125 µM | MIC95 (Staphylococcus aureus [26]): > 125 µM | MIC95 (Staphylococcus aureus [27]): > 125 µM | MIC95 [28]: > 125 µM | MIC95 [29]: > 125 µM | MIC95 (Escherichia coli [30]): > 125 µM | MIC95 (Escherichia coli [31]): > 125 µM | Activity (Klebsiella pneumoniae [32]): inactive | Activity (Klebsiella pneumoniae [33]): inactive | Activity (Pseudomonas aeruginosa): inactive | Activity (Pichia kudriavzevii): inactive | Activity (Lichtheimia corymbifera): inactive | MIC95 (Enterococcus [34]): 125 µM (≈ 33.4 µg/mL) | MIC95 (Enterococcus [35]): > 125 µM
